Key:
[1] = test system: glutathione S-transferase; test: Stability assessed as half life at pH 8 in presence of rat glutathione S-transferase; format: ADME
[2] = test system: glutathione S-transferase; test: Stability assessed as half life in presence of rat glutathione S-transferase; format: ADME
[3] = test system: glutathione S-transferase; test: Stability assessed as half life at pH 7.4 in presence of rat glutathione S-transferase; format: ADME
[4] = Cytotoxicity against mouse B16-F1 cells at 100 uM after 48 hrs by MTT assay relative to control; format: functional
[5] = Cytotoxicity against mouse B16-F1 cells at 100 uM after 48 hrs by MTT assay relative to control in presence of 1-phenyl-2-thiourea; format: functional
[6] = Cytotoxicity against mouse B16-F1 cells at 100 uM after 48 hrs by MTT assay relative to control in presence of N-acetyl-L-cysteine; format: functional
[7] = test system: glutathione S-transferase; test: Stability assessed as half life at pH 7.4 in presence of rat glutathione S-transferase in liver cytosol; format: physicochemical
Method in brief: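 The GSH reaction was run at pH 7.4 with and without rat liver cytosol, which served as the glutathione S-transferase source. t1/2 was derived from the time course of reaction with GSH.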

[8] = Cytotoxicity against mouse B16-F1 cells after 48 hrs by MTT assay; format: functional, cell-based
[9] = substrate: O=C(O)CSc1ccc(O)cc1; test: (§1) Ratio of Kcat to Km of mushroom tyrosinase; settings: Agaricus bisporus
Method in brief: (§2)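 Mushroom tyrosinase kinetics were run by measuring the initial rate of enzyme-catalyzed o-quinone formation over increasing substrate concentrations. Km and Vmax were derived from these rates, and kcat and kcat/Km were calculated from them.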

[10] = substrate: COc1ccc(O)cc1; test: as §1; settings: Agaricus bisporus; method in brief: as §2
[11] = substrate: O=C(O)CCSc1ccc(O)cc1; test: as §1; settings: Agaricus bisporus; method in brief: as §2
[12] = substrate: O=C(O)CSc1ccc(O)cc1; test: (§3) Activity of mushroom tyrosinase assessed as o-quinone formation; settings: Agaricus bisporus; method in brief: as §2
[13] = substrate: COc1ccc(O)cc1; test: as §3; settings: Agaricus bisporus; method in brief: as §2
[14] = substrate: O=C(O)CCSc1ccc(O)cc1; test: as §3; settings: Agaricus bisporus; method in brief: as §2

Molecule | half-life [1] [min] | half-life [2] [min] | half-life [3] [min] | Activity [4] [%] | Activity [5] [%] | Activity [6] [%] | also measured
COc1ccc(O)cc1 [MEQUINOL] | – | – | – | 61.3 | 78.7 | 60 | –
Oc1ccc(SSc2ccc(O)cc2)cc1 | – | – | – | 0.2 | 0 | 22.5 | half-life [7]: < 1 min; IC50 [8]: 21.2 µM
Tyrosinase (Agaricus bisporus), O42713 (protein) MSLIATVGPTGGVKNRLNIVDFVKNEKFFTLYVRSLELLQAKEQHDYSSFFQLAGIHGLPFTEWAKERPSMNLYKAGYCTHGQVLFPTWHRTYLSVLEQILQGAAIEVAKKFTSNQTDWVQAAQDLRQPYWDWGFELMPPDEVIKNEEVNITNYDGKKISVKNPILRYHFHPIDPSFKPYGDFATWRTTVRNPDRNRREDIPGLIKKMRLEEGQIREKTYNMLKFNDAWERFSNHGISDDQHANSLESVHDDIHVMVGYGKIEGHMDHPFFAAFDPIFWLHHTNVDRLLSLWKAINPDVWVTSGRNRDGTMGIAPNAQINSETPLEPFYQSGDKVWTSASLADTARLGYSYPDFDKLVGGTKELIRDAIDDLIDERYGSKPSSGARNTAFDLLADFKGITKEHKEDLKMYDWTIHVAFKKFELKESFSLLFYFASDGGDYDQENCFVGSINAFRGTAPETCANCQDNENLIQEGFIHLNHYLARDLESFEPQDVHKFLKEKGLSYKLYSRGDKPLTSLSVKIEGRPLHLPPGEHRPKYDHTQARVVFDDVAVHVIN | – | – | – | – | – | – | kcat/Km [9]: 20600; kcat/Km [10]: 5140; kcat/Km [11]: 31000; Km [12]: 22.4 µM; kcat [12]: 0.461 s⁻¹; Km [13]: 46.8 µM; kcat [13]: 0.24 s⁻¹; Km [14]: 31.5 µM; kcat [14]: 0.972 s⁻¹

The next lines start with results.

half-life [1] [min] | half-life [2] [min] | half-life [3] [min] | Molecule | Activity [4] [%] | Activity [5] [%] | Activity [6] [%] | also measured
18.4 | 7.24 | 38.6 | CC(=O)/C=C\Sc1ccc(O)cc1 | – | – | – | –
6.1 | 2.2 | 20.5 | CC(=O)/C=C/Sc1ccc(O)cc1 | – | – | – | –

Source: ChEMBL document CHEMBL1158479, “Synthesis and preliminary in vitro biological evaluation of 4-[(4-hydroxyphenyl)sulfanyl]but-3-en-2-one, a 4-mercaptophenol derivative designed as a novel bifunctional antimelanoma agent” (J Med Chem, 2009)
